The source of these data is BindingDB's records for doi:10.1021/jm010816q (Eth Zurich, 2001).

Each structure is given as a SMILES string. Residues, ends and D or L forms follow the SMILES beside them.

Assay [1] has as its target Somatostatin receptor type 2 (Homo sapiens, UniProt P30874). Briefly: Binding assay at human somatostatin receptor 2 (hsst2) expressed in CCL-39 cells using LTT-CST-14-(Tyr10) as radioligand. Summed up: (§1)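 Chinese hamster lung fibroblast CCL39 cells stably expressing each hsst receptor; crude membrane homogenates in 10 mM HEPES pH 7.5, 0.5% BSA, 5 mM MgCl2, 5 mg/mL bacitracin. Vacuum filtration, bound radioactivity counted. Triplicate curves fitted by nonlinear regression; pKD reported.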

Assay [2] deals with Somatostatin receptor type 3 (Homo sapiens, UniProt P32745). In words: Binding assay at human somatostatin receptor 3 (hsst3) expressed in CCL-39 cells using LTT-CST-14-(Tyr10) as radioligand. Summed up: as §1
Somatostatin receptor type 3, sequence (P32745 whole entry): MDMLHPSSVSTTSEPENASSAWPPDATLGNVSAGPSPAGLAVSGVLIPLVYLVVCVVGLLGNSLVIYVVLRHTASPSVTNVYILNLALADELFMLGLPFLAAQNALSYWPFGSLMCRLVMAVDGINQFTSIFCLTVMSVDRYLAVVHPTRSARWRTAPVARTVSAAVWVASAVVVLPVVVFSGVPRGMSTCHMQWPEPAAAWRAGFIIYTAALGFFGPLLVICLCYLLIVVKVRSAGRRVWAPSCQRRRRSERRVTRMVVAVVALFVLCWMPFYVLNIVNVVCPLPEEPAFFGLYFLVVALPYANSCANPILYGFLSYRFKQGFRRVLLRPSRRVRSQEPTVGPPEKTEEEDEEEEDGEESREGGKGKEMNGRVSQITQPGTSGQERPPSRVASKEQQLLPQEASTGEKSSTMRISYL
The target of assay [3] is Somatostatin receptor type 1 (Homo sapiens, UniProt P30872). Briefly: Binding assay at human somatostatin receptor 1 (hsst1) expressed in CCL-39 cells using LTT-CST-14-(Tyr10) as radioligand. In short, it runs like this: as §1
Somatostatin receptor type 1, sequence (P30872 whole entry): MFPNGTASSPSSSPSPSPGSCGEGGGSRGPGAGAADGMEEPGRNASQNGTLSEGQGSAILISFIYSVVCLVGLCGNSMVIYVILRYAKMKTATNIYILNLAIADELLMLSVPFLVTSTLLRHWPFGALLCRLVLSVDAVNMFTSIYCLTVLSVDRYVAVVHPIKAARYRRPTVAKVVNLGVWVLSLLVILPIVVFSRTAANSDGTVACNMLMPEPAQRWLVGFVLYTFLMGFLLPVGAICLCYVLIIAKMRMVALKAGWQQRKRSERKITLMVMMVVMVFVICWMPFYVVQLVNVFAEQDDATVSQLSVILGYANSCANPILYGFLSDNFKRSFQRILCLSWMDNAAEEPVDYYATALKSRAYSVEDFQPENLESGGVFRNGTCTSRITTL
In assay [4] the target is Somatostatin receptor type 5 (Homo sapiens, UniProt P35346). In words: Binding assay at human somatostatin receptor 5 (hsst5) expressed in CCL-39 cells using LTT-CST-14-(Tyr10) as radioligand. In short, it runs like this:
as §1

Assay [5] deals with Somatostatin receptor type 4 (Homo sapiens, UniProt P31391). In words: Binding assay at human somatostatin receptor 4 (hsst4) expressed in CCL-39 cells using LTT-CST-14-(Tyr10) as radioligand. Summed up:
as §1

Somatostatin receptor type 5, sequence (P35346 whole entry): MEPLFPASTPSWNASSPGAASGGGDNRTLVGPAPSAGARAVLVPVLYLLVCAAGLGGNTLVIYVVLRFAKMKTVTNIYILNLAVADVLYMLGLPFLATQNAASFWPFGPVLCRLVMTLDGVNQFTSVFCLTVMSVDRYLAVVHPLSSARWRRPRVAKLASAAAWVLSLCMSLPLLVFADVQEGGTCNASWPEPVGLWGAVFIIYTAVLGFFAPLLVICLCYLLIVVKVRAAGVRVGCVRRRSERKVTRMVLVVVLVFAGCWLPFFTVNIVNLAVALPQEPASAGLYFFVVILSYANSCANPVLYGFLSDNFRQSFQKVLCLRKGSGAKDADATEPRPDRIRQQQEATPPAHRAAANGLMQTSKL
Somatostatin receptor type 4, sequence (P31391 whole entry): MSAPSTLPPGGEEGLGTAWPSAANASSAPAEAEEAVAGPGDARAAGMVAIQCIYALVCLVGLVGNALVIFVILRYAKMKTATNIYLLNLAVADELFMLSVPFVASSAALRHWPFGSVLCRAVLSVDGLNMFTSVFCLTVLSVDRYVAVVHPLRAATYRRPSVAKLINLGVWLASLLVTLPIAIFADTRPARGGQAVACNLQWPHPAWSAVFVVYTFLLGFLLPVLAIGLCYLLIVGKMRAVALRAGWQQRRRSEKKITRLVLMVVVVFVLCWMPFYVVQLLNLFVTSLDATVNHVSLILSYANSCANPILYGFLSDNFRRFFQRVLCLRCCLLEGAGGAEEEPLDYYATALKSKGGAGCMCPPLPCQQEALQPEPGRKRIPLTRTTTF
Somatostatin receptor type 2, sequence (P30874 whole entry): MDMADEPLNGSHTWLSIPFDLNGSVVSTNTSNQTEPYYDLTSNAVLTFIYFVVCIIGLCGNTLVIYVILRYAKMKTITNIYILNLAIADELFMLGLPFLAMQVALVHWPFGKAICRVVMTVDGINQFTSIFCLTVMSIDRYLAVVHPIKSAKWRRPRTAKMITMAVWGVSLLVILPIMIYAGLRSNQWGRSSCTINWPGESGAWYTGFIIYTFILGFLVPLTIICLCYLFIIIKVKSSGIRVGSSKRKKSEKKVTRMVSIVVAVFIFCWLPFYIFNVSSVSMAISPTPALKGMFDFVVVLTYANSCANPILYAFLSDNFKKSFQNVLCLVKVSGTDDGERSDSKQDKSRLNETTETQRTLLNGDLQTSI

Usually Kd stands for the concentration at which binding is half-saturated. High values mean a looser complex, low ones a tighter complex. As to `CC(=O)N[C@H](C(=O)N[C@@H](CCCCN)C(=O)N[C@@H](Cc1c[nH]c2ccccc12)C(=O)N[C@@H](Cc1ccccc1)C(N)=O)[C@@H](C)O` (Ac-TKWF-NH2), the Kd in assay [1] is over 100 µM; in assay [2] it was over 10 µM; in assay [3], over 100 µM; in assay [4], over 100 µM; in assay [5], over 10 µM.

For `CC(=O)N[C@H](CC(=O)N[C@@H](CCCCN)CC(=O)N[C@H](CC(=O)N[C@H](CC(N)=O)Cc1ccccc1)Cc1c[nH]c2ccccc12)[C@@H](C)O`, the Kd in assay [1] was over 100 µM; in assay [2] it was over 10 µM; in assay [3] it was over 100 µM; in assay [4], over 100 µM; in assay [5] it was over 100 µM.

Take `CC(=O)N[C@H](CC(=O)NC[C@H](CCCCN)C(=O)N[C@H](CC(=O)N[C@H](CC(N)=O)Cc1ccccc1)Cc1c[nH]c2ccccc12)[C@@H](C)O`: the Kd was over 10 µM in assay [1]; over 10 µM in assay [2]; 13.2 µM in assay [3]; over 10 µM in assay [4]; 0.083 µM in assay [5].
